Assay results taken from ChEMBL document CHEMBL1140036, “Novel glucagon receptor antagonists with improved selectivity over the glucose-dependent insulinotropic polypeptide receptor” (J Med Chem, 2008).
pIC50: −log10 of the molar value. Calls of active or inactive are those of the source. The calls are words filed in the database; no cut-off is given here.

Tests used:
[1] = molecular target: Glucagon receptor (Homo sapiens, UniProt P47871); assay: Binding affinity to human cloned GluR expressed in BHK cells; assay type: cell-based
Glucagon receptor (Homo sapiens, UniProt P47871), sequence (P47871 whole entry): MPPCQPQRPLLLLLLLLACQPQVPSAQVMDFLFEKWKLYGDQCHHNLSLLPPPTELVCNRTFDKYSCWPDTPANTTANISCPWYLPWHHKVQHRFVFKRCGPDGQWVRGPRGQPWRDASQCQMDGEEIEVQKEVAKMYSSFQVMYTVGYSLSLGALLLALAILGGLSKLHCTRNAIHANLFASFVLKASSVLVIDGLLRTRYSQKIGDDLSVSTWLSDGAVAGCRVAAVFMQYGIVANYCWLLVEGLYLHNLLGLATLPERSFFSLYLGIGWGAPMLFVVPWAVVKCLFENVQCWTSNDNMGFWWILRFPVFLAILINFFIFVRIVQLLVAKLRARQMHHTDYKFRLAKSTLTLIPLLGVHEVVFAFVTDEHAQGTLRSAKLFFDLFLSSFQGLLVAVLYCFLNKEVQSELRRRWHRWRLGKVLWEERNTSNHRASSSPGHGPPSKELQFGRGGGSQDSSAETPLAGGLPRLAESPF
In short: (§1)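 Competitive binding on purified plasma membranes from BHK cells expressing the cloned human receptor (glucagon, GIP or GLP-1 receptor). The glucagon receptor protocol follows earlier published work, and the GIP and GLP-1 assays were done the same way.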

[2] = molecular target: T1, Gastric inhibitory polypeptide receptor (Homo sapiens, UniProt P48546); assay: Binding affinity to human cloned GIPR expressed in BHK cells; assay type: cell-based; in short: as §1
T1 sequence (P48546 whole entry): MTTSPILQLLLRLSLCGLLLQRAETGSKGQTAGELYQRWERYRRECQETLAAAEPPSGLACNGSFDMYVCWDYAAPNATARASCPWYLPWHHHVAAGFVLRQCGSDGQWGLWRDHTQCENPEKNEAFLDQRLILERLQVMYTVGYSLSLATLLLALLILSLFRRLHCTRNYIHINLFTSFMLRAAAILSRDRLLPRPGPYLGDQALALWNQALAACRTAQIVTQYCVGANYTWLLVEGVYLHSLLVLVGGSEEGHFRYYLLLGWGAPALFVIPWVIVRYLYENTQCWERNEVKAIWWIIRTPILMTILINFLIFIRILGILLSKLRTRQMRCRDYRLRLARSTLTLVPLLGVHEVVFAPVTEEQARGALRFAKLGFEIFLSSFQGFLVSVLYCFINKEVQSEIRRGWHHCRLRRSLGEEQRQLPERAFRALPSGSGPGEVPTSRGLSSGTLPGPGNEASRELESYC

[3] = Half life in Sprague-Dawley rat at 2 mg/kg, iv; assay type: ADME, organism-based; set-up: dose 2 mg/kg, route intravenous; conditions: in vivo
In short: (§2)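 Fasted male Sprague-Dawley rats (~200 g) were given 2 mg/kg iv or 4 mg/kg po. Vehicle: 5% ethanol, 20% propylene glycol, 10% hydroxypropyl-β-cyclodextrin in phosphate buffer pH 7.5-8.0. EDTA blood was taken by heart puncture under CO2 at 5-360 min (iv) or 15-360 min (po). Plasma was analysed by HTLC-MS/MS, with noncompartmental PK analysis.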

[4] = Oral bioavailability in Sprague-Dawley rat at 4 mg/kg; assay type: ADME, organism-based; conditions: in vivo; in short: as §2
[5] = tested on: Hepatocyte; assay: Increase in lactate production in rat hepatocytes; assay type: functional, cell-based
[6] = molecular target: Glucagon receptor (Rattus norvegicus, UniProt P30082); assay: Binding affinity to GlucR in rat liver membrane; assay type: cell membranes
Glucagon receptor (Rattus norvegicus, UniProt P30082), sequence (P30082 whole entry): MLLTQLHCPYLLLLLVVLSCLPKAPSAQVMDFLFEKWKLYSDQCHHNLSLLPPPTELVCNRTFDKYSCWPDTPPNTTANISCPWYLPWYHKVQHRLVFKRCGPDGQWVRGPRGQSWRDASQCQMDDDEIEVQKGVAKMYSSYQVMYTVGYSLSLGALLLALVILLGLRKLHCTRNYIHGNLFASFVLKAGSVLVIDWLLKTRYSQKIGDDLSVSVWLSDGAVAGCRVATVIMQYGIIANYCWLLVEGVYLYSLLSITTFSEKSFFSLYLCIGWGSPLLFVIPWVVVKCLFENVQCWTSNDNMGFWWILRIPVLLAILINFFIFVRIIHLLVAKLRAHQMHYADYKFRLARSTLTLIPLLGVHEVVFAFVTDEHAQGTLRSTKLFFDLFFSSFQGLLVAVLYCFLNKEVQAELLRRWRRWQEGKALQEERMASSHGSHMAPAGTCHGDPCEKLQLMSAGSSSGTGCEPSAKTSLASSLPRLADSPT
In short: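 Competitive binding on isolated rat liver membrane preparations, run by the same protocol as the human glucagon receptor binding assay.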

[7] = tested on: Hepatocyte; assay: Inhibition of glucagon-stimulated glycogenolysis in rat hepatocytes; assay type: functional, cell-based
In short: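 Isolated, cultured primary rat hepatocytes were loaded with glycogen and stimulated with 0.5 nM glucagon plus increasing compound concentrations in medium containing 0.1% HSA. Glucose released into the medium was measured after 60 min, and IC50 was derived.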

[8] = tested on: BHK; assay: Selectivity ratio of IC50 for human cloned GluR to IC50 for human cloned GLP1R expressed in BHK cells; assay type: cell-based
[9] = molecular target: T2, Gastric inhibitory polypeptide receptor (Rattus norvegicus, UniProt P43219); assay: Binding affinity to GIPR in rat liver membrane; assay type: cell membranes
T2 sequence (P43219 whole entry): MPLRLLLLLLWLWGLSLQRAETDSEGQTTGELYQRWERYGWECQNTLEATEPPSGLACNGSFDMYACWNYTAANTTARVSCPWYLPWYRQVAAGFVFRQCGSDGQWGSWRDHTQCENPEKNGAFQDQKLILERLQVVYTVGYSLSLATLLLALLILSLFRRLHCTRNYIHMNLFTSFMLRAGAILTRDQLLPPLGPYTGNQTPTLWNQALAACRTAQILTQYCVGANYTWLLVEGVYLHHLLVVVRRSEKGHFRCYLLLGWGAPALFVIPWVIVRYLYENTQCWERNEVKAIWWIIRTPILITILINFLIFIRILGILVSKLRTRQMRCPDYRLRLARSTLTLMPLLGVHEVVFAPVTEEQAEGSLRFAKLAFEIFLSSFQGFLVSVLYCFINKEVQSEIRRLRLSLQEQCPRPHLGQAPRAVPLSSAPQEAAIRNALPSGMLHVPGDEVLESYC

[10] = molecular target: Glucagon-like peptide 1 receptor (Homo sapiens, UniProt P43220); assay: Binding affinity to human cloned GLP1R expressed in BHK cells; assay type: cell-based; in short: as §1
Glucagon-like peptide 1 receptor, sequence (P43220 whole entry): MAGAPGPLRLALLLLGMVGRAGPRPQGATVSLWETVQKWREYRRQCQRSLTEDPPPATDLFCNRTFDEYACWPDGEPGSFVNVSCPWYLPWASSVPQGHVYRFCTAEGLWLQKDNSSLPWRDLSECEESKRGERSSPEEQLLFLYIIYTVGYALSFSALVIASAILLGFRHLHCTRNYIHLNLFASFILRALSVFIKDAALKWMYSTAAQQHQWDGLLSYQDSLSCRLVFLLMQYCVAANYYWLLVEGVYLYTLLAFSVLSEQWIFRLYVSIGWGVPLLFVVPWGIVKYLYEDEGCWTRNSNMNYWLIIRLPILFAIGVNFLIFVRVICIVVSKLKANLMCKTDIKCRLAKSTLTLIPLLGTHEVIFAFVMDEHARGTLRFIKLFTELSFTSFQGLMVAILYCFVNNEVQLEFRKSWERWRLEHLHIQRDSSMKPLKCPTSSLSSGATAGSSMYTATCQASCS

[11] = tested on: Hepatocyte; assay: Inhibition of adrenaline-stimulated glycogenolysis in rat hepatocytes up to 25 uM; assay type: functional, cell-based
In short: (§3)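 Glycogen-loaded cultured primary rat hepatocytes, either unstimulated (basal) or adrenaline-stimulated, in medium with 0.1% HSA. Compounds were tested at concentrations up to 25 µM, and glycogenolysis was read as glucose release.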

[12] = tested on: Pancreas; assay: Inhibition of GIP-stimulated insulin secretion in rat pancreas; assay type: functional, tissue-based
In short: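 Isolated perfused rat pancreas: 80 mg/dL glucose at 1-4 min, then 160 mg/dL glucose with compound at 5-50 min, and 500 pM GIP infused at 15-34 min. Portal outflow was collected each minute and insulin measured by radioimmunoassay; n = 4 per group.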

[13] = tested on: Hepatocyte; assay: Inhibition of basal glycogenolysis in rat hepatocytes up to 25 uM; assay type: functional, cell-based; in short: as §3
[14] = tested on: Rattus norvegicus; assay: Inhibition of glucagon-stimulated increase in blood glucose levels in iv dosed Sprague-Dawley rat administered 5 mins before glucagon challenge; assay type: functional
In short: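 Nonfasted male Sprague-Dawley rats (200 g) were anaesthetized with sc fentanyl/fluanisone plus midazolam. Compound was given via jugular catheter at 0, 3 or 10 mg/kg, followed 5 min later by iv glucagon 3 µg/kg. Tail-tip blood glucose was sampled at 25 and 5 min before compound and 10 min after glucagon. Response = 10-min value minus mean basal.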

[15] = tested on: Mus musculus; assay: Reduction of hyperglycemia in leptin-deficient obese type-2 diabetes ob/ob mouse model at 100 mg/kg, po after 6 hrs; assay type: functional, organism-based; set-up: dose 100 mg/kg
In short: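 Male ob/ob mice (11-13 weeks), selected for highest blood glucose and randomized to matched groups. Dosed 0 or 100 mg/kg by oral gavage in the morning, with food withheld for 6 h. Blood glucose was measured ~1/2 h predose and at 2, 4, 6 and 24 h, expressed as change from baseline.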

With `O=C(NC[C@@H](O)C(=O)O)c1ccc(CN(C(=O)Nc2cc(Br)cc(C(F)(F)F)c2)c2ccc(C3=CCCCC3)cc2)cc1` the pIC50 [1] was 8.15, the pIC50 [2] was 6.42 and the half-life [3] was 46 min. The bioavailability [4] was 14%.
For `Cc1cc(NC(=O)N(Cc2ccc(C(=O)NC[C@@H](O)C(=O)O)cc2)[C@H]2CC[C@H](C(C)(C)C)CC2)cc(C(F)(F)F)c1`, the pIC50 [1] was 8.00 and the pIC50 [2] was 7.01.
In the case of `O=C(O)CCNC(=O)c1ccc(CN(C(=O)Nc2cc(Cl)cc(Cl)c2)c2ccc(C3=CCCCC3)cc2)cc1`, the Activity [5] was “Active”, the pIC50 [6] was 7.44 and the pIC50 [1] was 7.92. It also gave a pIC50 [7] of 6.09, a Ratio IC50 [8] of 400 and a pIC50 [2] of 7.19. The pIC50 [9] was 6.67, the pIC50 [10] was 5.30 and the Activity [11] was “inactive”. For the same molecule, the Activity [12] was “Active” and the Activity [13] was “inactive”.
For `O=C(NC[C@H](O)C(=O)O)c1ccc(CN(C(=O)Nc2cc(Cl)cc(Cl)c2)c2ccc(C3=CCCCC3)cc2)cc1`, the pIC50 [1] was 7.29, the pIC50 [2] was 6.35 and the pIC50 [10] was 5.03.
For `CC(C)(C)[C@H]1CC[C@H](N(Cc2ccc(C(=O)NC[C@@H](O)C(=O)O)cc2)C(=O)Nc2cc(C(F)(F)F)cc(C(F)(F)F)c2)CC1`, the pIC50 [1] was 8.10, the pIC50 [2] was 7.06 and the half-life [3] was 41 min. For the same molecule, the pIC50 [10] was 5.11 and the bioavailability [4] was 11%.
In the case of `O=C(NC[C@@H](O)C(=O)O)c1ccc(CN(C(=O)Nc2cccc(Br)c2)c2ccc(C3CCCCC3)cc2)cc1`, the pIC50 [1] was 8.10, the pIC50 [2] was 6.67 and the half-life [3] was 72 min. The bioavailability [4] was 21%.
Work on `O=C(NC[C@@H](O)C(=O)O)c1ccc(CN(C(=O)Nc2ccc(SC(F)(F)F)cc2)c2ccc(C3CCCCC3)cc2)cc1` yielded a pIC50 [1] of 8.22 and a pIC50 [2] of 7.92.
Molecule `CSc1cccc(NC(=O)N(Cc2ccc(C(=O)NC[C@@H](O)C(=O)O)cc2)c2ccc(C3CCCCC3)cc2)c1` has a pIC50 [1] of 8.05, a pIC50 [2] of 6.39 and a half-life [3] of 43 min. It also gave a bioavailability [4] of 8%.
With `O=C(NC[C@@H](O)C(=O)O)c1ccc(CN(C(=O)Nc2cc(Cl)cc(Cl)c2)c2ccc(C3=CCCCC3)cc2)cc1` the Activity [14] was “Dose-dependent effect”, the minimal effective dose ([14]; read-out: MED) was 3 mg/kg and the Activity [5] was “Active”. The pIC50 [6] was 7.37, the pIC50 [1] was 8.41 and the Activity [15] was “Active”. It also gave a pIC50 [7] of 6.70, a Ratio IC50 [8] of 4300 and a pIC50 [2] of 6.44. The pIC50 [9] was 6.30, the half-life [3] was 53 min and the pIC50 [10] was 4.77. The Activity [11] was “inactive”, the bioavailability [4] was 32% and the Activity [13] was “inactive”.
With `N#Cc1ccc(NC(=O)N(Cc2ccc(C(=O)NC[C@@H](O)C(=O)O)cc2)c2ccc(C3CCCCC3)cc2)cc1C(F)(F)F` the pIC50 [1] was 8.05 and the pIC50 [2] was 6.70.
For `CC(C)(C)c1ccc(N(Cc2ccc(C(=O)NCCC(=O)O)cc2)C(=O)Nc2ccc(OC(F)(F)F)cc2)cc1`, the pIC50 [1] was 7.44, the pIC50 [2] was 7.42 and the pIC50 [10] was 4.97.
`CO[C@H](CNC(=O)c1ccc(CN(C(=O)Nc2cc(Cl)cc(Cl)c2)c2ccc(C3=CCCCC3)cc2)cc1)C(=O)O` gave a pIC50 [1] of 6.16, a pIC50 [2] of 5.52 and a pIC50 [10] of 4.66.
In the case of `Cc1cc(C)cc(NC(=O)N(Cc2ccc(C(=O)NC[C@@H](O)C(=O)O)cc2)[C@H]2CC[C@H](C(C)(C)C)CC2)c1`, the pIC50 [1] was 7.57 and the pIC50 [2] was 6.66.
With `CC(C)(C)[C@H]1CC[C@H](N(Cc2ccc(C(=O)NC[C@H](O)C(=O)O)cc2)C(=O)Nc2cc(C(F)(F)F)cc(C(F)(F)F)c2)CC1` the pIC50 [1] was 7.09, the pIC50 [2] was 6.43 and the pIC50 [10] was 5.31.
`COc1cc(NC(=O)N(Cc2ccc(C(=O)NC[C@@H](O)C(=O)O)cc2)c2ccc(C3=CCCCC3)cc2)cc(C(F)(F)F)c1` showed a pIC50 [1] of 7.85, a pIC50 [2] of 6.55 and a half-life [3] of 53 min. For the same molecule, the bioavailability [4] was 7%.
Work on `CC(C)(C)c1ccc(N(Cc2ccc(C(=O)NCC(O)C(=O)O)cc2)C(=O)Nc2ccc(OC(F)(F)F)cc2)cc1` (racemic) yielded a pIC50 [1] of 7.26 and a pIC50 [2] of 6.50.
In the case of `O=C(NC[C@@H](O)C(=O)O)c1ccc(CN(C(=O)Nc2cc(Cl)cc(Cl)c2)c2ccc(C3CCCCC3)cc2)cc1`, the pIC50 [1] was 8.40 and the pIC50 [2] was 7.03.
`CS(=O)(=O)c1cc(NC(=O)N(Cc2ccc(C(=O)NC[C@@H](O)C(=O)O)cc2)c2ccc(C3=CCCCC3)cc2)ccc1OC(F)(F)F` gave a pIC50 [1] of 8.30, a pIC50 [2] of 6.30 and a half-life [3] of 55 min. The bioavailability [4] was 10%.
Work on `COc1cc(NC(=O)N(Cc2ccc(C(=O)NC[C@@H](O)C(=O)O)cc2)c2ccc(C3CCCCC3)cc2)cc(C(F)(F)F)c1` yielded a pIC50 [1] of 8.05 and a pIC50 [2] of 6.84.
Molecule `O=C(NC[C@@H](O)C(=O)O)c1ccc(CN(C(=O)Nc2ccc3c(c2)C(F)(F)OC(F)(F)O3)c2ccc(C3=CCCCC3)cc2)cc1` has a pIC50 [1] of 8.22 and a pIC50 [2] of 7.08.
`CC(C)(C)c1cccc(NC(=O)N(Cc2ccc(C(=O)NC[C@@H](O)C(=O)O)cc2)c2ccc(C3CCCCC3)cc2)c1` gave a pIC50 [1] of 7.74 and a pIC50 [2] of 7.13.
Work on `CC(C)(C)C1CCC(N(Cc2ccc(C(=O)NCCC(=O)O)cc2)C(=O)Nc2ccc(OC(F)(F)F)cc2)CC1` (stereo not given) yielded a pIC50 [6] of 7.64, a pIC50 [1] of 7.63 and a pIC50 [2] of 7.55. The pIC50 [9] was 7.38, the pIC50 [10] was 5.60 and the Activity [12] was “Active”.
Molecule `O=C(NCC(O)C(=O)O)c1ccc(CN(C(=O)Nc2cc(Cl)cc(Cl)c2)c2ccc(C3=CCCCC3)cc2)cc1` (racemic) has a pIC50 [1] of 7.85 and a pIC50 [2] of 6.15.
Work on `CC(C)(C)[C@H]1CC[C@H](N(Cc2ccc(C(=O)NCCC(=O)O)cc2)C(=O)Nc2cc(C(F)(F)F)cc(C(F)(F)F)c2)CC1` yielded a pIC50 [1] of 7.80 and a pIC50 [2] of 7.03.
`O=C(NC[C@@H](O)C(=O)O)c1ccc(CN(C(=O)Nc2cccc(Cl)c2)c2ccc(C3=CCCCC3)cc2)cc1` gave a pIC50 [1] of 7.85 and a pIC50 [2] of 6.39.
For `O=C(NC[C@@H](O)C(=O)O)c1ccc(CN(C(=O)Nc2ccccc2)c2ccc(C3=CCCCC3)cc2)cc1`, the pIC50 [1] was 6.78 and the pIC50 [2] was 5.86.
